The values below come from ChEMBL document CHEMBL1932986, “Synthesis and in vitro antimycobacterial activity of compounds derived from (R)- and (S)-2-amino-1-butanol - The crucial role of the configuration” (Eur J Med Chem, 2012).

The test system of one assay is Candida tropicalis. Nature of the assay: Antifungal activity against Candida tropicalis ATCC 20336 at 25 mg/ml after 72 hrs by agar diffusion test. The conditions noted are these: ATCC 20336, 72 h, read-out: DIZ. The class given is functional. Put shortly:
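Yeast grown on yeast peptone dextrose agar; wells cut in the seeded agar are filled with compound solution in DMSO. Read-out is the diameter of the clear inhibition zone.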

The next assay relates to Saccharomyces cerevisiae. Nature of the assay: Antifungal activity against Saccharomyces cerevisiae ATCC 9763 at 12.5 mg/ml after 72 hrs by agar diffusion test. The format is functional. The settings on record: ATCC 9763, 72 h, read-out: DIZ. The method, boiled down:
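Agar diffusion: yeasts grown on yeast peptone dextrose agar and fungi on potato dextrose agar. Wells are filled with […] of compound solution in DMSO at various concentrations, and the clear-zone diameter is measured. Bracketed values give the lowest concentration (mg/ml) that produces a zone >11 mm. A first screen is run at 50 mg/ml.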

On to `OC(Cn1cncn1)(Cn1cncn1)c1ccc(F)cc1F` [FLUCONAZOLE], for which the zone of inhibition at 25000 µg/mL in the assay on Candida tropicalis was found to be 35 mm. For `CCC(C)n1ncn(-c2ccc(N3CCN(c4ccc(OCC5COC(Cn6cncn6)(c6ccc(Cl)cc6Cl)O5)cc4)CC3)cc2)c1=O` (configuration not stated) [ITRACONAZOLE], the zone of inhibition at 12500 µg/mL with Saccharomyces cerevisiae came out at 30 mm.
